Key:
A549 [1] = assay: Cell cycle arrest in human A549 cells assessed as accumulation at G2/M phase at 1 uM after 24 to 48 hrs by propidium iodide staining based flow cytometry (reference value: 22.3 to 31%); assay type: functional
Method in brief: (§1)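 Cells were seeded at 1×10^6 per well and treated 24 h later with 0.5, 1 or 2 µM compound; DMSO-treated cells served as control. Methods give harvest at 48 h (floating plus trypsinised cells); the figure legend says 24 h. Cells were fixed in 70% ethanol for 30 min at 4 °C and stained with PI, Triton X-100 and RNase A for 15 min in the dark. 10000 events were counted by flow cytometry.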

A549 [2] = assay: Induction of apoptosis in human A549 cells after 24 hrs by Annexin V-FITC/PI dual staining based flow cytometry; assay type: functional, cell-based
MDA-MB-231 [3] = assay: Induction of apoptosis in human MDA-MB-231 cells after 24 hrs by Annexin V-FITC/PI dual staining based flow cytometry; assay type: functional, cell-based
A549 [4] = assay: Antimigratory activity in human A549 cells at 0.5 to 2 uM measured after 24 to 48 hrs by wound healing assay; assay type: functional, cell-based
Method in brief: (§2)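 Wound-healing assay. Cells were seeded at 5×10^5 per well and grown 24 h to a confluent monolayer, then scratched once across the middle with a sterile pipette tip and washed twice with PBS. Compound was added at 0.5, 1 and 2 µM. Wound closure was photographed by phase-contrast microscopy at 0, 24 and 48 h in three or more random fields.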

MDA-MB-231 [5] = assay: Cell cycle arrest in human MDA-MB-231 cells assessed as accumulation at G0/G1 phase at 1 uM after 24 to 48 hrs by propidium iodide staining based flow cytometry (reference value: 74.4%); assay type: functional; method in brief: as §1
MDA-MB-231 [6] = assay: Cytotoxicity against human MDA-MB-231 cells assessed as growth inhibition after 72 hrs by MTT assay; assay type: functional, cell-based; conditions: MDA-MB-231, 72 h
Method in brief: (§3)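 Cells in RPMI 1640 (PC-3, A549, MDA-MB-231) or DMEM (U87MG, MCF-7) with 10% FBS, passages 4-10, were seeded at 3000-5000 per well and left 24 h. Compounds in DMSO/medium were added for 72 h; DMSO served as control. MTT (5 mg/mL) was added for 4 h and formazan dissolved in DMSO. Absorbance was read at 570 nm minus 630 nm. % inhibition was taken versus DMSO, with IC50 by probit; mean ± SD of three experiments in triplicate.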

A549 [7] = assay: Induction of apoptosis in human A549 cells assessed as early apoptotic cells at 0.5 uM after 24 hrs by Annexin V-FITC/PI dual staining based flow cytometry (reference value: 5.3%); assay type: functional
MDA-MB-231 [8] = assay: Antimigratory activity in human MDA-MB-231 cells at 0.5 to 2 uM measured after 24 to 48 hrs by wound healing assay; assay type: functional, cell-based; method in brief: as §2
A549 [9] = assay: Induction of apoptosis in human A549 cells assessed as late apoptotic cells at 1 uM after 24 hrs by Annexin V-FITC/PI dual staining based flow cytometry (reference value: 4.5%); assay type: functional
A549 [10] = assay: Induction of apoptosis in human A549 cells assessed as early apoptotic cells at 1 uM after 24 hrs by Annexin V-FITC/PI dual staining based flow cytometry (reference value: 5.3%); assay type: functional
MDA-MB-231 [11] = assay: Induction of apoptosis in human MDA-MB-231 cells assessed as late apoptotic cells at 0.5 uM after 24 hrs by Annexin V-FITC/PI dual staining based flow cytometry (reference value: 6.2%); assay type: functional
MDA-MB-231 [12] = assay: Induction of apoptosis in human MDA-MB-231 cells assessed as necrotic cells at 2 uM after 24 hrs by Annexin V-FITC/PI dual staining based flow cytometry (reference value: 1.9%); assay type: functional
MDA-MB-231 [13] = assay: Induction of apoptosis in human MDA-MB-231 cells assessed as early apoptotic cells at 0.5 uM after 24 hrs by Annexin V-FITC/PI dual staining based flow cytometry (reference value: 0.3%); assay type: functional
A549 [14] = assay: Induction of apoptosis in human A549 cells assessed as necrotic cells at 0.5 uM after 24 hrs by Annexin V-FITC/PI dual staining based flow cytometry (reference value: 5.2%); assay type: functional
A549 (human) = assay: Induction of apoptosis in human A549 cells assessed as early apoptotic cells at 2 uM after 24 hrs by Annexin V-FITC/PI dual staining based flow cytometry (reference value: 0.3%)
MDA-MB-231 [15] = assay: Induction of reactive oxygen species generation in human MDA-MB-231 cells at 0.5 to 2 uM after 48 hrs by carboxy-DCFDA staining based spectrofluorometry relative to control; assay type: functional
A549 [16] = assay: Cytotoxicity against human A549 cells assessed as growth inhibition after 72 hrs by MTT assay; assay type: functional, cell-based; conditions: A549, 72 h; method in brief: as §3
MDA-MB-231 [17] = assay: Cell cycle arrest in human MDA-MB-231 cells assessed as accumulation at S phase at 2 uM after 24 to 48 hrs by propidium iodide staining based flow cytometry (reference value: 4.6%); assay type: functional; method in brief: as §1
MDA-MB-231 [18] = assay: Induction of apoptosis in human MDA-MB-231 cells assessed as early apoptotic cells at 1 uM after 24 hrs by Annexin V-FITC/PI dual staining based flow cytometry (reference value: 0.3%); assay type: functional
MDA-MB-231 [19] = assay: Induction of apoptosis in human MDA-MB-231 cells assessed as necrotic cells at 0.5 uM after 24 hrs by Annexin V-FITC/PI dual staining based flow cytometry (reference value: 1.9%); assay type: functional
MDA-MB-231 [20] = assay: Induction of apoptosis in human MDA-MB-231 cells assessed as necrotic cells at 1 uM after 24 hrs by Annexin V-FITC/PI dual staining based flow cytometry (reference value: 1.9%); assay type: functional
MDA-MB-231 [21] = assay: Disruption of mitochondrial membrane potential in human MDA-MB-231 cells after 48 hrs by Rhodamine-123 staining based spectrofluorometry; assay type: functional, cell-based
Method in brief: (§4)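 Cells were seeded at 5×10^5 cells/mL overnight and treated with 0.5, 1 and 2 µM compound; the methods say 24 h and the results text says 48 h. Trypsinised cells were washed and stained with rhodamine-123 (2 µM in PBS) for 30 min at room temperature in the dark, washed and read by spectrofluorometer. Data are mean ± SD of three independent experiments.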

A549 [22] = assay: Cell cycle arrest in human A549 cells assessed as accumulation at G2/M phase at 0.5 uM after 24 to 48 hrs by propidium iodide staining based flow cytometry (reference value: 22.3 to 31%); assay type: functional; method in brief: as §1
A549 [23] = assay: Cell cycle arrest in human A549 cells assessed as accumulation at G0/G1 phase at 1 uM after 24 to 48 hrs by propidium iodide staining based flow cytometry (reference value: 49.1%); assay type: functional; method in brief: as §1
A549 [24] = assay: Disruption of mitochondrial membrane potential in human A549 cells at 0.5 to 2 uM after 48 hrs by Rhodamine-123 staining based spectrofluorometry; assay type: functional; method in brief: as §4
A549 [25] = assay: Induction of apoptosis in human A549 cells assessed as necrotic cells at 1 uM after 24 hrs by Annexin V-FITC/PI dual staining based flow cytometry (reference value: 5.2%); assay type: functional
A549 [26] = assay: Cell cycle arrest in human A549 cells assessed as accumulation at G2/M phase after 24 to 48 hrs by propidium iodide staining based flow cytometry; assay type: functional; method in brief: as §1

Question: What does the source list for `O=C1c2ccccc2Nc2ccccc2N1Cc1cn(Cc2ccccc2)nn1`?
Answer: Activity (A549 [1]): 43.6%; Activity (A549 [2]): Dose-dependent effect; Activity (MDA-MB-231 [3]): Dose-dependent effect; inhibition (A549 [4]): Dose-dependent effect; Activity (MDA-MB-231 [5]): 60.1%; IC50 (MDA-MB-231 [6]): 730 nM; Activity (A549 [7]): 9.4%; inhibition (MDA-MB-231 [8]): Dose-dependent effect; Activity (A549 [9]): 10.7%; Activity (A549 [10]): 14.5%; Activity (MDA-MB-231 [11]): 10.1%; Activity (MDA-MB-231 [12]): 2.5%; Activity (MDA-MB-231 [13]): 16.8%; Activity (A549 [14]): 2.5%; Activity (A549 (human)): 19.3%; fold change (FC) (MDA-MB-231 [15]): 2.09; IC50 (A549 [16]): 710 nM; Activity (MDA-MB-231 [17]): 5.5%; Activity (MDA-MB-231 [18]): 14.2%; Activity (MDA-MB-231 [19]): 2.5%; Activity (MDA-MB-231 [20]): 1.4%; Activity (MDA-MB-231 [21]): Dose-dependent effect; Activity (A549 [22]): 36.6%; Activity (A549 [23]): 39.8%; Activity (A549 [24]): 15%; Activity (A549 [25]): 1.9%; Activity (A549 [26]): Dose-dependent effect

Source: ChEMBL document CHEMBL3763097, “Synthesis and biological evaluation of 5,10-dihydro-11H-dibenzo[b,e][1,4]diazepin-11-one structural derivatives as anti-cancer and apoptosis inducing agents” (Eur J Med Chem, 2016)
